Reference: ChEMBL document CHEMBL3616442, “Unconventional Knoevenagel-type indoles: Synthesis and cell-based studies for the identification of pro-apoptotic agents” (Eur J Med Chem, 2015)

Key:
MT4 = assay: Antiproliferative activity against human MT4 cells after 96 hrs by MTT assay; assay type: functional, cell-based; settings: MT4, 96 h
Procedure, shortened: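 Exponentially growing MT-4 cells (CD4+ human T-cells carrying integrated HTLV-1 genome), seeded at 1×10^5 cells/mL in RPMI-1640 with 10% FCS and antibiotics. Serial dilutions of compound (DMSO stock 100 mM, diluted in medium), 37 °C, 5% CO₂, 96 h. Viability read by MTT. 50% inhibition versus untreated controls by linear regression. Mean ± SD of three independent determinations.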

CCRF-CEM = assay: Growth inhibition of human CCRF-CEM cells after 48 hrs by sulforhodamine B assay; assay type: functional
Procedure, shortened: (§1)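 NCI 60-cell-line screen. Compounds tested at five 10-fold dilutions from 10^-4 to 10^-8 M. Cells exposed for the last 48 h of a 72 h incubation, growth estimated by sulforhodamine B protein assay. GI50 is the concentration giving 50% growth inhibition. Values beyond the tested range are expressed as greater or lesser than the extreme concentration.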

HL-60(TB) = assay: Growth inhibition of human HL-60(TB) cells after 48 hrs by sulforhodamine B assay; assay type: functional; settings: HL-60, 48 h
Procedure, shortened: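 NCI 60-cell-line screen, HL-60(TB) included. Compound given at five 10-fold dilutions from 10^-4 to 10^-8 M. Cells exposed for the last 48 h of a 72 h incubation. Growth or viability estimated by sulforhodamine B protein assay. GI50 is the concentration giving 50% growth inhibition. Values outside the tested range are reported as greater or less than the highest or lowest concentration.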

[1] = Growth inhibition of human RPMI8226 cells after 48 hrs by sulforhodamine B assay; assay type: functional; settings: RPMI-8226, 48 h
SR = assay: Growth inhibition of human SR cells after 48 hrs by sulforhodamine B assay; assay type: functional
[2] = Growth inhibition of human HOP92 cells after 48 hrs by sulforhodamine B assay; assay type: functional; settings: HOP-92, 48 h; procedure, shortened: as §1
NCI-H23 = assay: Growth inhibition of human NCI-H23 cells after 48 hrs by sulforhodamine B assay; assay type: functional; settings: NCI-H23, 48 h; procedure, shortened: as §1
NCI-H322M = assay: Growth inhibition of human NCI-H322M cells after 48 hrs by sulforhodamine B assay; assay type: functional; procedure, shortened: as §1
NCI-H460 = assay: Growth inhibition of human NCI-H460 cells after 48 hrs by sulforhodamine B assay; assay type: functional; settings: NCI-H460, 48 h; procedure, shortened: as §1
NCI-H522 = assay: Growth inhibition of human NCI-H522 cells after 48 hrs by sulforhodamine B assay; assay type: functional; settings: NCI-H522, 48 h; procedure, shortened: as §1
[3] = Growth inhibition of human COLO205 cells after 48 hrs by sulforhodamine B assay; assay type: functional; settings: COLO 205, 48 h; procedure, shortened: as §1
HCT-116 = assay: Growth inhibition of human HCT116 cells after 48 hrs by sulforhodamine B assay; assay type: functional; settings: HCT-116, 48 h; procedure, shortened: as §1
HT-29 = assay: Growth inhibition of human HT-29 cells after 48 hrs by sulforhodamine B assay; assay type: functional; settings: HT-29, 48 h; procedure, shortened: as §1
KM12 = assay: Growth inhibition of human KM12 cells after 48 hrs by sulforhodamine B assay; assay type: functional; settings: KM12, 48 h; procedure, shortened: as §1
SW-620 = assay: Growth inhibition of human SW620 cells after 48 hrs by sulforhodamine B assay; assay type: functional; settings: SW-620, 48 h
SF-268 = assay: Growth inhibition of human SF268 cells after 48 hrs by sulforhodamine B assay; assay type: functional; settings: SF-268, 48 h
[4] = Growth inhibition of human SF295 cells after 48 hrs by sulforhodamine B assay; assay type: functional; settings: SF-295, 48 h
[5] = Growth inhibition of human SF539 cells after 48 hrs by sulforhodamine B assay; assay type: functional; settings: SF-539, 48 h
SNB-19 = assay: Growth inhibition of human SNB19 cells after 48 hrs by sulforhodamine B assay; assay type: functional; settings: SNB-19, 48 h
SNB-75 = assay: Growth inhibition of human SNB75 cells after 48 hrs by sulforhodamine B assay; assay type: functional; settings: SNB-75, 48 h
U-251 = assay: Growth inhibition of human U251 cells after 48 hrs by sulforhodamine B assay; assay type: functional; settings: U-251, 48 h
Malme-3M = assay: Growth inhibition of human MALME-3M cells after 48 hrs by sulforhodamine B assay; assay type: functional; procedure, shortened: as §1
M14 = assay: Growth inhibition of human M14 cells after 48 hrs by sulforhodamine B assay; assay type: functional; settings: M14, 48 h; procedure, shortened: as §1
SK-MEL-2 = assay: Growth inhibition of human SK-MEL-2 cells after 48 hrs by sulforhodamine B assay; assay type: functional; settings: SK-MEL-2, 48 h
UACC-257 = assay: Growth inhibition of human UACC257 cells after 48 hrs by sulforhodamine B assay; assay type: functional; settings: UACC-257, 48 h
UACC-62 = assay: Growth inhibition of human UACC62 cells after 48 hrs by sulforhodamine B assay; assay type: functional; settings: UACC-62, 48 h
IGROV-1 = assay: Growth inhibition of human IGROV1 cells after 48 hrs by sulforhodamine B assay; assay type: functional; settings: IGROV-1, 48 h; procedure, shortened: as §1
OVCAR-4 = assay: Growth inhibition of human OVCAR4 cells after 48 hrs by sulforhodamine B assay; assay type: functional; settings: OVCAR-4, 48 h; procedure, shortened: as §1
OVCAR-5 = assay: Growth inhibition of human OVCAR5 cells after 48 hrs by sulforhodamine B assay; assay type: functional; settings: OVCAR-5, 48 h
OVCAR-8 = assay: Growth inhibition of human OVCAR8 cells after 48 hrs by sulforhodamine B assay; assay type: functional; settings: OVCAR-8, 48 h
[6] = Growth inhibition of human NCI-ADR-RES cells after 48 hrs by sulforhodamine B assay; assay type: functional; procedure, shortened: as §1
SK-OV-3 = assay: Growth inhibition of human SKOV3 cells after 48 hrs by sulforhodamine B assay; assay type: functional; settings: SK-OV-3, 48 h
786-0 = assay: Growth inhibition of human 786-0 cells after 48 hrs by sulforhodamine B assay; assay type: functional; settings: 786-0, 48 h; procedure, shortened: as §1
A498 = assay: Growth inhibition of human A498 cells after 48 hrs by sulforhodamine B assay; assay type: functional; settings: A498, 48 h; procedure, shortened: as §1
ACHN = assay: Growth inhibition of human ACHN cells after 48 hrs by sulforhodamine B assay; assay type: functional; procedure, shortened: as §1
CAKI-1 = assay: Growth inhibition of human CAKI-1 cells after 48 hrs by sulforhodamine B assay; assay type: functional; settings: CAKI-1, 48 h; procedure, shortened: as §1
UO-31 = assay: Growth inhibition of human UO31 cells after 48 hrs by sulforhodamine B assay; assay type: functional; settings: UO-31, 48 h
PC-3 = assay: Growth inhibition of human PC3 cells after 48 hrs by sulforhodamine B assay; assay type: functional; settings: PC-3, 48 h
DU-145 = assay: Growth inhibition of human DU145 cells after 48 hrs by sulforhodamine B assay; assay type: functional; settings: DU-145, 48 h; procedure, shortened: as §1
[7] = Growth inhibition of human BT549 cells after 48 hrs by sulforhodamine B assay; assay type: functional; settings: BT-549, 48 h; procedure, shortened: as §1
T47D = assay: Growth inhibition of human T47D cells after 48 hrs by sulforhodamine B assay; assay type: functional
K562 = assay: Growth inhibition of human K562 cells after 48 hrs by sulforhodamine B assay; assay type: functional; settings: K562, 48 h; procedure, shortened: as §1
SK-MEL-5 = assay: Growth inhibition of human SK-MEL-5 cells after 48 hrs by sulforhodamine B assay; assay type: functional; settings: SK-MEL-5, 48 h

SMILES: COC(=O)/C(=C\c1c(-c2ccccc2)[nH]c2ccccc12)S(C)(=O)=O
- EC50 (MT4): 400 nM
- GI50 (CCRF-CEM): 7.6 µM
- GI50 (HL-60(TB)): 3400 nM
- GI50 [1]: 6.2 µM
- GI50 (SR): 8.1 µM
- GI50 [2]: 6.6 µM
- GI50 (NCI-H23): 8 µM
- GI50 (NCI-H322M): 7.4 µM
- GI50 (NCI-H460): 3500 nM
- GI50 (NCI-H522): 3100 nM
- GI50 [3]: 4400 nM
- GI50 (HCT-116): 4200 nM
- GI50 (HT-29): 3600 nM
- GI50 (KM12): 1500 nM
- GI50 (SW-620): 2900 nM
- GI50 (SF-268): 4300 nM
- GI50 [4]: 3100 nM
- GI50 [5]: 3100 nM
- GI50 (SNB-19): 8.7 µM
- GI50 (SNB-75): 2300 nM
- GI50 (U-251): 3600 nM
- GI50 (Malme-3M): 12.2 µM
- GI50 (M14): 3300 nM
- GI50 (SK-MEL-2): 11.8 µM
- GI50 (UACC-257): 11.2 µM
- GI50 (UACC-62): 3300 nM
- GI50 (IGROV-1): 1700 nM
- GI50 (OVCAR-4): 6.2 µM
- GI50 (OVCAR-5): 19.6 µM
- GI50 (OVCAR-8): 6.3 µM
- GI50 [6]: 3300 nM
- GI50 (SK-OV-3): 12.1 µM
- GI50 (786-0): 7.5 µM
- GI50 (A498): 6.6 µM
- GI50 (ACHN): 9.2 µM
- GI50 (CAKI-1): 1800 nM
- GI50 (UO-31): 5.5 µM
- GI50 (PC-3): 4200 nM
- GI50 (DU-145): 2500 nM
- GI50 [7]: 4300 nM
- GI50 (T47D): 2800 nM

SMILES: COc1ccc(-c2[nH]c3ccccc3c2C=C(C#N)C#N)cc1
- EC50 (MT4): 300 nM
- GI50 (CCRF-CEM): 0.352 µM
- GI50 (HL-60(TB)): 271 nM
- GI50 (K562): 343 nM
- GI50 [1]: 0.49 µM
- GI50 [2]: 1.2 µM
- GI50 (NCI-H23): 0.6 µM
- GI50 (NCI-H322M): 0.49 µM
- GI50 (NCI-H460): 359 nM
- GI50 (NCI-H522): 798 nM
- GI50 [3]: 223 nM
- GI50 (HCT-116): 411 nM
- GI50 (HT-29): 354 nM
- GI50 (KM12): 374 nM
- GI50 (SW-620): 440 nM
- GI50 (SF-268): 709 nM
- GI50 [4]: 336 nM
- GI50 [5]: 263 nM
- GI50 (SNB-19): 1.8 µM
- GI50 (SNB-75): 418 nM
- GI50 (U-251): 483 nM
- GI50 (Malme-3M): 0.874 µM
- GI50 (M14): 295 nM
- GI50 (SK-MEL-2): 0.763 µM
- GI50 (SK-MEL-5): 350 nM
- GI50 (UACC-257): 0.424 µM
- GI50 (UACC-62): 357 nM
- GI50 (IGROV-1): 1400 nM
- GI50 (OVCAR-4): 0.798 µM
- GI50 (OVCAR-5): 1.8 µM
- GI50 (OVCAR-8): 1.2 µM
- GI50 [6]: 343 nM
- GI50 (SK-OV-3): 0.445 µM
- GI50 (786-0): 0.72 µM
- GI50 (A498): 0.458 µM
- GI50 (ACHN): 2.3 µM
- GI50 (CAKI-1): 679 nM
- GI50 (UO-31): 2.8 µM
- GI50 (PC-3): 547 nM
- GI50 (DU-145): 484 nM
- GI50 [7]: 769 nM
- GI50 (T47D): 481 nM
